From ChEMBL document CHEMBL3875149, “New piperidine-hydrazone derivatives: Synthesis, biological evaluations and molecular docking studies as AChE and BChE inhibitors” (Eur J Med Chem, 2016)

Tests used:
[1] = Cytotoxicity against human BJ cells assessed as decrease in cell viability after 24 hrs by MTT assay; type: toxicity, cell-based
In short: (§1)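 A549 cells were kept in RPMI and BJ fibroblasts in EMEM, each with 10% FBS and 1% penicillin/streptomycin at 37℃ and 5% CO2. MTT was added at 0.5 mg/mL final for 3 h, formazan was dissolved in DMSO and read at 540 nm. Survival is expressed as % of the 0.1% DMSO control, and IC50 was derived from it.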

[2] = Antioxidant activity assessed as inhibition of beta carotene/ linoleic acid peroxidation after 120 mins by spectrophotometric analysis; type: functional
In short: (§2)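 Spectrophotometric radical-scavenging or β-carotene bleaching test, with DMSO as negative control and BHT and α-tocopherol as positive controls. The value is reported as IC50 in µM.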

Cholinesterase = Cholinesterase (Equus caballus, UniProt P81908); test: Inhibition of horse serum butyrylcholinesterase by Ellman's method
Cholinesterase, sequence (P81908 whole entry): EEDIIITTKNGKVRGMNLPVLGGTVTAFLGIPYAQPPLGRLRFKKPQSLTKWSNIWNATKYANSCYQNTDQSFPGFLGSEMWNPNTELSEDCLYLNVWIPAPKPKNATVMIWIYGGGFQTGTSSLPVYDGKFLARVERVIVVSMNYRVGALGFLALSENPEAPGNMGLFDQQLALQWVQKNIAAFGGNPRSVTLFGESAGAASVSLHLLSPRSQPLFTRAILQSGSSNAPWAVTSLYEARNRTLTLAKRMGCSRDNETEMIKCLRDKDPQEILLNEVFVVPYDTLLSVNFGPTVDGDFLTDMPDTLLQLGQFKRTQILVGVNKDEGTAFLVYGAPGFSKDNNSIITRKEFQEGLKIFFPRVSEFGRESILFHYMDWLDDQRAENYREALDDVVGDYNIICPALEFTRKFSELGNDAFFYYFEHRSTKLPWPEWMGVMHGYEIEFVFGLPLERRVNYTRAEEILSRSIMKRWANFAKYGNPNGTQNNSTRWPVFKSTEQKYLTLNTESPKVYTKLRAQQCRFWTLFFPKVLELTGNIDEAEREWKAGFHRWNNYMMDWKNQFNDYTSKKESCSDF
In short: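 Spectrophotometric Ellman assay using horse serum BChE, run alongside a parallel electric eel AChE assay. Inhibition reported as IC50 in µM.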

[3] = Cytotoxicity against human A549 cells assessed as decrease in cell viability after 24 hrs by MTT assay; type: functional, cell-based; settings: A549, 24 h; in short: as §1
[4] = Antioxidant activity assessed as DPPH free radical scavenging activity after 2 hrs by spectrophotometric analysis; type: functional; in short: as §2
[5] = Antioxidant activity assessed as ABTS radical scavenging activity by spectrophotometric analysis; type: functional; in short: as §2
[6] = Antioxidant activity assessed as cupric reducing capacity after 1 hr by spectrophotometric analysis; type: functional
Acetylcholinesterase = Acetylcholinesterase (Electrophorus electricus, UniProt O42275); test: Inhibition of electric eel acetylcholinesterase using acetylthiocholine iodide as substrate by Ellman's method
Acetylcholinesterase, sequence (O42275 whole entry): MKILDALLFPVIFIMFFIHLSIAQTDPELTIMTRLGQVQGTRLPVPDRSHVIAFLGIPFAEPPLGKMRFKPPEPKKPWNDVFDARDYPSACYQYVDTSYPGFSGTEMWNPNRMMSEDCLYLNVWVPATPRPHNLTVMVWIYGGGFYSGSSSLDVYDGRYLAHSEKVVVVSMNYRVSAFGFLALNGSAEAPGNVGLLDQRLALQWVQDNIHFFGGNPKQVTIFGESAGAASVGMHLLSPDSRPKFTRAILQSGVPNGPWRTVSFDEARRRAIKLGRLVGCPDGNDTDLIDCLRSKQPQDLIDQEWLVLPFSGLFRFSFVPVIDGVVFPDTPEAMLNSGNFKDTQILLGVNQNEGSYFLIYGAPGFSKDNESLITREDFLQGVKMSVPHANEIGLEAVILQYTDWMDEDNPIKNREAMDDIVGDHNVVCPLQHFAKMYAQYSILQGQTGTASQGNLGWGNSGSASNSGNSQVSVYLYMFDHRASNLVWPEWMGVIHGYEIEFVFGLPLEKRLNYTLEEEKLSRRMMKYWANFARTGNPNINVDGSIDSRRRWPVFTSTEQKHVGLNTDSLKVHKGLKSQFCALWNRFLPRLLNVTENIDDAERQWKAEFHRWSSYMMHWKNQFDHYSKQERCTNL

Compound | IC50 at 24 h [1] | IC50 [2] | IC50 (Cholinesterase) | IC50 [3] | IC50 [4] | IC50 [5] | A0.5 [6] | IC50 (Acetylcholinesterase)
CCOC(=O)N1CCC(=NNC(=O)c2ccc(F)cc2C(F)(F)F)CC1 | > 400 µM | 68.2 µM | 99.6 µM | > 400 µM | 86.8 µM | 41.9 µM | 25.6 µM | 124 µM
O=C(NN=C1CC(c2ccccc2)NC(c2ccccc2)C1)c1ccccc1 (configuration not stated) | > 400 µM | 41.9 µM | 66 µM | > 400 µM | 42 µM | 238 µM | 45.4 µM | 99.7 µM
CCOC(=O)N1CCC(=NNC(=O)c2ccc(F)cc2)CC1 | > 400 µM | 65.5 µM | 113 µM | > 400 µM | 74.8 µM | 39.2 µM | 4.16 µM | 128 µM
CCOC(=O)N1CCC(=NNC(=O)c2ccc(Cl)cc2)CC1 | > 400 µM | 72.3 µM | 69.5 µM | > 400 µM | 59 µM | 63.9 µM | 23.5 µM | 81.8 µM
O=C(NN=C1CC(c2ccccc2)NC(c2ccccc2)C1)c1ccc(Cl)cc1 (configuration not stated) | > 400 µM | 43.6 µM | 35.3 µM | > 400 µM | 96.7 µM | 67.9 µM | 49.8 µM | 41.2 µM
O=C(NN=C1CC(c2ccccc2)NC(c2ccccc2)C1)c1ccc([N+](=O)[O-])cc1 (configuration not stated) | > 400 µM | 45.2 µM | 86.8 µM | > 400 µM | 88.1 µM | 170 µM | 17.8 µM | 63.9 µM
Cc1c(C)c2c(c(C)c1O)CC[C@@](C)(CCC[C@H](C)CCC[C@H](C)CCCC(C)C)O2 [ALPHA-TOCOPHEROL] | – | 4.5 µM | – | – | 12.3 µM | 4.87 µM | 40.5 µM | –
O=[N+]([O-])c1ccc(NN=C2CC(c3ccccc3)NC(c3ccccc3)C2)c([N+](=O)[O-])c1 (configuration not stated) | > 400 µM | 28.2 µM | – | > 400 µM | 20 µM | 19.2 µM | 29.2 µM | –
CCOC(=O)N1CCC(=NNC(=O)c2ccc(C(F)(F)F)cc2)CC1 | > 400 µM | 49.3 µM | 91.6 µM | – | 33.8 µM | 23.5 µM | 51.4 µM | 136 µM
Cc1cc(C(C)(C)C)c(O)c(C(C)(C)C)c1 [BUTYLATED HYDROXYTOLUENE] | – | 2.34 µM | – | – | 55 µM | 2.91 µM | 3.8 µM | –
O=C(NN=C1CC(c2ccccc2)NC(c2ccccc2)C1)c1ccc(F)cc1 (configuration not stated) | > 400 µM | 56.6 µM | 72.8 µM | > 400 µM | 66 µM | 83.7 µM | 59.6 µM | 91.1 µM
Cc1ccc(C(=O)NN=C2CC(c3ccccc3)NC(c3ccccc3)C2)cc1 (configuration not stated) | > 400 µM | 69 µM | 50.1 µM | > 400 µM | 53.3 µM | 64.1 µM | 50.6 µM | 74.9 µM
O=C(NN=C1CC(c2ccccc2)NC(c2ccccc2)C1)c1ccc(C(F)(F)F)cc1 (configuration not stated) | > 400 µM | 55.3 µM | 99.1 µM | > 400 µM | 65 µM | 153 µM | 92.1 µM | 84.4 µM
O=C(NN=C1CC(c2ccccc2)NC(c2ccccc2)C1)c1ccc(F)cc1C(F)(F)F (configuration not stated) | > 400 µM | 115 µM | 52.4 µM | > 400 µM | 88.3 µM | 88.5 µM | 88.2 µM | 49.5 µM
COc1ccc(C(=O)NN=C2CC(c3ccccc3)NC(c3ccccc3)C2)cc1 (configuration not stated) | > 400 µM | 34.5 µM | 110 µM | > 400 µM | 75.8 µM | 27.9 µM | 77.7 µM | 92.2 µM
O=C(NN=C1CC(c2ccccc2)NC(c2ccccc2)C1)c1ccc(C(F)(F)F)cc1F (configuration not stated) | > 400 µM | 41.1 µM | 117 µM | > 400 µM | 70.2 µM | 63.5 µM | 85.2 µM | 90.1 µM
CCOC(=O)N1CCC(=NNC(=O)c2ccc(OC)cc2)CC1 | – | – | 82.2 µM | > 400 µM | 85.4 µM | 38.3 µM | 36.9 µM | 101 µM
CCOC(=O)N1CCC(=NNC(=O)c2ccc(C)cc2)CC1 | > 400 µM | 52.5 µM | 76.9 µM | > 400 µM | 75.5 µM | 28.1 µM | 11.1 µM | 94.8 µM
CCOC(=O)N1CCC(=NNC(=O)c2ccc(C(F)(F)F)cc2F)CC1 | > 400 µM | 77.4 µM | 95.1 µM | > 400 µM | 86 µM | 59.5 µM | 27.3 µM | 123 µM
CCOC(=O)N1CCC(=NNC(=O)c2ccc([N+](=O)[O-])cc2)CC1 | > 400 µM | 40.2 µM | 156 µM | > 400 µM | 51.7 µM | 10.9 µM | 13.3 µM | 125 µM
